Columns and labels:
K562 = experiment: Growth inhibition of human K562 cells expressing p210Bcr/Abl after 96 hrs by trypan blue exclusion assay; format: functional, cell-based; conditions: K562, 96 h
How it was run: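 K562 cells were kept in RPMI with 10% FBS and penicillin–streptomycin at 37 °C under 5% CO2. Cells were seeded at 1 × 10^5 cells/mL with a range of compound concentrations, using DMSO as the negative control. After 96 h, viability was counted by Trypan blue exclusion and expressed as percent of DMSO control to derive GI50.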

DU-145 = experiment: Growth inhibition of human DU145 cells after 96 hrs by trypan blue exclusion assay; format: functional; conditions: DU-145, 96 h

Row | GI50 (K562) [µM] | GI50 (DU-145) [µM] | Structure (SMILES)
1 | 25 | 25 | O=C(/C(=C\c1cc(Br)c(O)c(Br)c1)S(=O)(=O)Cc1ccc(Br)cc1)c1ccc(Br)cc1
2 | 10 | 10 | CSc1ccc(/C=C(\C(=O)c2ccc(Br)cc2)S(=O)(=O)Cc2ccc(C)cc2)cc1
3 | 10 | 10 | Cc1ccc(C)c(/C=C(/Sc2ccc(Br)cc2)C(=O)c2ccc(Cl)cc2)c1
4 | 1 | 1 | O=C(/C(=C\c1ccc(Br)cc1)SCc1ccc(Cl)cc1)c1ccc(Br)cc1
5 | 1 | 50 | COc1ccc(/C=C(/Sc2ccc(Br)cc2)C(=O)c2ccc(Cl)cc2)cc1
6 | 25 | 25 | COc1cc(/C=C(/SCc2ccc(Br)cc2)C(=O)c2ccc(Br)cc2)cc([N+](=O)[O-])c1O
7 | 50 | 50 | O=C(/C(=C\c1ccccc1OCc1ccccc1)Sc1ccccc1Cl)c1ccccc1Cl
8 | 1 | 1 | O=C(/C(=C\c1ccc(Br)cc1)Sc1ccc(Br)cc1)c1ccc(Cl)cc1
9 | 10 | 10 | CCOc1ccc(/C=C(\C(=O)c2ccc(Cl)cc2)S(=O)(=O)Cc2ccc(C)cc2)cc1OC
10 | 1 | 1 | O=C(/C(=C\c1ccc(Br)c([N+](=O)[O-])c1)Sc1ccc(Br)cc1)c1ccc(Br)cc1
11 | 1 | 1 | COc1ccc(S/C(=C/c2ccccc2OCc2ccccc2)C(=O)c2ccc(Cl)cc2)cc1
12 | 50 | 25 | Cc1ccc(S(=O)(=O)/C(=C/c2cccs2)C(=O)c2ccc(Cl)cc2)cc1
13 | > 50 | > 50 | O=C(C(=Cc1ccc(Br)cc1)S(=O)(=O)Cc1ccc(I)cc1)c1ccc(Br)cc1
14 | > 100 | > 100 | Cc1ccc(S(=O)(=O)/C(=C/c2c(O)cc(O)cc2O)C(=O)c2ccc(Br)cc2)cc1
15 | > 50 | 20 | O=C(C(=Cc1ccc(I)cc1)S(=O)(=O)Cc1ccc(I)cc1)c1ccc(Br)cc1
16 | 1 | 1 | O=C(/C(=C\c1ccc(OCc2ccccc2)cc1)S(=O)(=O)Cc1ccc(Cl)cc1)c1ccc(Cl)cc1

Row | GI50 (K562) [µM] | GI50 (DU-145) [µM] | Structure (SMILES)
17 | 50 | 50 | O=C(/C(=C\c1c(O)cc(O)cc1O)Sc1ccc(Br)cc1)c1ccc(Cl)cc1
18 | 10 | 10 | O=C(/C(=C\c1ccc(O)c([N+](=O)[O-])c1)SCc1ccc(Br)cc1)c1ccc(Br)cc1
19 | 1 | 1 | Cc1ccc(CS/C(=C/c2c[nH]c3ccc(Cl)cc23)C(=O)c2ccc(Cl)cc2)cc1
20 | 25 | 50 | Cc1ccc(S/C(=C/c2ccc(-c3ccccc3)cc2)C(=O)c2ccc(Br)cc2)cc1
21 | 10 | > 100 | CSc1ccc(/C=C(/SCc2ccc(C)cc2)C(=O)c2ccc(Br)cc2)cc1
22 | 1 | 1 | O=C(/C(=C\c1csc([N+](=O)[O-])c1)S(=O)(=O)c1ccc(Br)cc1)c1ccc(Br)cc1
23 | 25 | 10 | CSc1ccc(/C=C(\C(=O)c2ccc(Cl)cc2)S(=O)(=O)Cc2ccc(C)cc2)cc1
24 | 1 | 1 | O=C(/C(=C\c1cc(Cl)cc(Cl)c1Cl)S(=O)(=O)Cc1ccc(Cl)cc1)c1ccc(Br)cc1
25 | 1 | 12 | O=C(/C(=C\c1ccc(Cl)cc1)SCc1ccccc1Cl)c1ccc(Cl)cc1
26 | 10 | 10 | COc1ccc(/C=C(\C(=O)c2ccc(Cl)cc2)S(=O)(=O)c2ccc(Br)cc2)cc1O
27 | 10 | 1 | COc1cc(OC)c(/C=C(/SCc2ccc(Cl)cc2)C(=O)c2ccc(Br)cc2)c(OC)c1
28 | 10 | 10 | COc1ccccc1/C=C(\C(=O)c1ccc(Cl)cc1)S(=O)(=O)Cc1ccc(C)cc1
29 | 25 | 25 | Cc1ccc(S/C(=C/c2ccc(F)cc2C(F)(F)F)C(=O)c2ccc(Br)cc2)cc1
30 | 1 | 10 | Cc1ccc(CS/C(=C/c2ccc(O)cc2)C(=O)c2ccc(Cl)cc2)cc1
31 | 10 | 1 | COc1ccccc1/C=C(/SCc1ccc(Cl)cc1)C(=O)c1ccc(Br)cc1
32 | 1 | 1 | O=C(/C(=C\c1ccc(F)cc1Cl)Sc1ccc(Br)cc1)c1ccc(Br)cc1

Second part, the molecule before the results:

Row | Structure (SMILES) | GI50 (K562) [µM] | GI50 (DU-145) [µM]
33 | O=C(/C(=C\c1ccc([N+](=O)[O-])c(O)c1)SCc1ccc(Br)cc1)c1ccc(C(F)(F)F)cc1 | 1 | 1
34 | Cc1ccc(CS/C(=C/c2ccc(F)c([N+](=O)[O-])c2)C(=O)c2ccc(Cl)c([N+](=O)[O-])c2)cc1 | < 1 | 1
35 | CCOc1ccc(/C=C(\C(=O)c2ccc(Cl)cc2)S(=O)(=O)Cc2ccccc2Cl)cc1OC | 1 | 10
36 | Cc1cc(C)cc(/C=C(\C(=O)c2ccc(Br)cc2)S(=O)(=O)Cc2ccc(F)cc2)c1 | 10 | 10
37 | COc1ccc(/C=C(/SCc2ccc(Cl)cc2)C(=O)c2ccc(Br)cc2)cc1O | 1 | 1
38 | O=C(/C(=C\c1ccc(F)cc1Cl)S(=O)(=O)c1ccc(Br)cc1)c1ccc(Br)cc1 | 25 | 50
39 | O=C(/C(=C\OCc1ccccc1)S(=O)(=O)c1ccccc1Cl)c1ccc(Cl)cc1 | 1 | 1
40 | COc1ccc(S(=O)(=O)/C(=C/c2ccc(Cl)cc2Cl)C(=O)c2ccc(Br)cc2)cc1 | 20 | 20
41 | Cc1ccsc1/C=C(/SCc1ccc(Cl)cc1Cl)C(=O)c1ccc(Cl)cc1 | 50 | 10
42 | O=C(/C(=C\c1ccc(Cl)cc1)Sc1ccc(Br)cc1)c1ccc(Br)cc1 | 1 | 1
43 | Cc1ccc(C)c(/C=C(\C(=O)c2ccc(Cl)cc2)S(=O)(=O)Cc2ccc(Cl)cc2)c1 | 10 | 10
44 | O=C(/C(=C\c1ccc(O)cc1O)Sc1ccccc1Br)c1ccc(Br)cc1 | 50 | 50
45 | O=C(/C(=C/c1ccc(Cl)cc1)Cc1ccc(Cl)c(Cl)c1)c1ccc(Cl)cc1Cl | 1 | 1
46 | O=C(/C(=C\c1c(O)cc(O)cc1O)S(=O)(=O)c1ccccc1Br)c1ccc(Br)cc1 | 50 | 50
47 | O=C(/C(=C\c1ccc([N+](=O)[O-])c(O)c1)SCc1ccc(Br)cc1)c1cc(Cl)ccc1O | 10 | 10
48 | O=C(/C(=C\c1ccc(F)cc1C(F)(F)F)[S+]([O-])Cc1ccc(Cl)cc1)c1ccc(Cl)cc1 (stereo not drawn) | 50 | 50
49 | O=C(/C(=C\c1ccc(Cl)cc1)S(=O)(=O)c1ccc(Br)cc1)c1ccc(Br)cc1 | 50 | 50
50 | COc1ccc(/C=C(\C(=O)c2ccc(Cl)cc2)S(=O)(=O)Cc2ccc(Cl)cc2)c(OC)c1OC | 1 | 10
51 | O=C(/C(=C\c1ccc(F)cc1)S(=O)(=O)c1ccc(Br)cc1)c1ccc(Br)cc1 | 10 | 4
52 | O=C(/C(=C\c1c[nH]c2ccccc12)S(=O)(=O)c1ccc(Br)cc1)c1ccc(Br)cc1 | 25 | 25
53 | CCOc1ccc(/C=C(\C(=O)c2ccc(Cl)cc2)S(=O)(=O)Cc2ccc(F)cc2)cc1OC | 25 | 50

Row | Structure (SMILES) | GI50 (K562) [µM] | GI50 (DU-145) [µM]
54 | Cc1cc(C)cc(/C=C(\C(=O)c2ccc(Cl)cc2)S(=O)(=O)Cc2ccc(Cl)cc2)c1 | 1 | 1
55 | COc1cc(/C=C(/Sc2ccc(Br)cc2)C(=O)c2ccc(Br)cc2)ccc1O | 1 | 1
56 | Cc1ccc(S(=O)(=O)/C(=C/c2sccc2C)C(=O)c2ccc(Br)cc2)cc1 | 25 | 25
57 | O=C(/C(=C\c1c(O)cc(O)cc1O)S(=O)(=O)c1ccc(Br)cc1)c1ccc(Cl)cc1 | > 100 | > 100
58 | Cc1ccc(CS/C(=C/c2cccc(Cl)c2Cl)C(=O)c2ccc(Cl)cc2)cc1 | 25 | 25
59 | O=C(/C(=C\c1ccc(OCc2ccccc2)cc1)SCc1ccc(Cl)cc1)c1ccc(Cl)cc1 | 10 | 1
60 | COc1ccccc1/C=C(/Sc1ccc(C)cc1)C(=O)c1ccc(Br)cc1 | 1 | 9
61 | Cc1ccc(S(=O)(=O)/C(=C/c2c(O)cc(O)cc2O)C(=O)c2ccc(Cl)cc2)cc1 | > 100 | > 100
62 | CN(C)c1ccc(/C=C(/SCc2ccc(F)cc2)C(=O)c2ccc(C(=O)O)cc2)cc1 | 10 | 10
63 | Cc1ccc(S(=O)(=O)/C(=C/c2ccc(C)s2)C(=O)c2ccc(Cl)cc2)cc1 | 25 | 50
64 | COc1cc(OC)c(/C=C(\C(=O)c2ccc([N+](=O)[O-])cc2)S(=O)(=O)Cc2ccc(Cl)cc2)c(OC)c1 | 10 | 10
65 | O=C(/C(=C\c1ccc(Cl)cc1)SCc1ccc(Br)cc1)c1ccccc1Cl | 1 | 25
66 | CN1CCN(c2ccc(/C=C(/SCc3ccc(Br)cc3)C(=O)c3ccc(C(=O)O)cc3)cc2[N+](=O)[O-])CC1 | 1 | 10
67 | O=C(/C(=C\c1ccc([N+](=O)[O-])c(O)c1)SCc1ccc(Br)cc1)c1ccc([N+](=O)[O-])cc1 | 1 | 1
68 | Cc1ccc(CS/C(=C/c2ccccc2F)C(=O)c2ccc(Br)cc2)cc1 | 1 | 10
69 | Cc1ccc(/C=C(/Sc2ccc(F)cc2)C(=O)c2ccc(Cl)cc2)s1 | 25 | 25
70 | O=C(/C(=C\c1c[nH]c2ccc(Br)cc12)SCc1ccc(F)cc1)c1ccc(Cl)cc1 | 1 | 50
71 | COc1cc(C(=O)/C(=C\c2ccc(O)c([N+](=O)[O-])c2)SCc2ccc(Br)cc2)cc(OC)c1OC | 1 | 1
72 | Cc1ccc(/C=C(/SCc2ccc(Cl)cc2)C(=O)c2ccc(Cl)cc2)s1 | 50 | 50
73 | Cc1ccc(/C=C(\C(=O)c2ccc(Cl)cc2)S(=O)(=O)Cc2ccc(Cl)cc2)s1 | 1 | 1
74 | Cc1ccc(/C=C(\C(=O)c2ccc(Br)cc2)S(=O)(=O)Cc2ccc(F)cc2)s1 | 1 | 1

— ChEMBL document CHEMBL1240409, “Design, synthesis and evaluation of (E)-alpha-benzylthio chalcones as novel inhibitors of BCR-ABL kinase” (Bioorg Med Chem, 2010)
